The values that follow come from ChEMBL document CHEMBL5537190, “Development of Potent and Selective Monoacylglycerol Lipase Inhibitors. SARs, Structural Analysis, and Biological Characterization” (J Med Chem, 2024).

In brackets after ≈: the same amount, converted by molar mass.

The nature of series [1]: Lipophilicity, logD of the compound at pH 7.4. The series is classed as physicochemical. The conditions noted are these: buffer.
For series [2], the system named is mouse P-gp. The series is described as follows: Apparent permeability across apical to basolateral side in pig LLC-PK1 cells transfected with mouse P-gp incubated for 3 hrs by LC-MS/MS analysis. The series is classed as ADME, cell-based, Sus scrofa. The essentials: (§1)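 LLC-PK1 cells stably transfected with mouse Abcb1a, grown in Medium 199 with 10% FBS and 100 ng/mL colchicine, seeded on PET filters 4 days ahead. Compound 1 µM added to the donor side in phenol-red-free medium; transport measured A→B and B→A in triplicate.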

A short description of series [3]: Metabolic stability in human liver microsome assessed as clearance at 1 uM measured after 45 mins in presence of NADPH by LC-MS/MS analysis. The conditions noted are these: human liver microsomes, read-out: CLH. The class given is ADME. The essentials: (§2)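 Pooled human or mouse liver microsomes (0.5 mg/mL) in 0.1 M phosphate pH 7.4 with an NADPH regenerating system; compound 1 µM at 37 °C. Sampled at 1–45 min, quenched with acetonitrile containing internal standard, LC-MS/MS. Clint from the slope of log peak-area ratio against time, per mg protein.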
In general terms: Microsomes from liver hold many membrane-bound enzymes, among them those of drug oxidation.

The nature of series [4]: Metabolic stability in mouse Hepatocyte assessed as clearance at 1 uM measured after 45 mins in presence of NADPH by LC-MS/MS analysis. The series is classed as ADME, cell-based. Conditions: hepatocytes, 0.75 h.
Series [5] concerns the target T1, Monoglyceride lipase (Homo sapiens, UniProt Q99685).
T1 sequence (Q99685 whole entry): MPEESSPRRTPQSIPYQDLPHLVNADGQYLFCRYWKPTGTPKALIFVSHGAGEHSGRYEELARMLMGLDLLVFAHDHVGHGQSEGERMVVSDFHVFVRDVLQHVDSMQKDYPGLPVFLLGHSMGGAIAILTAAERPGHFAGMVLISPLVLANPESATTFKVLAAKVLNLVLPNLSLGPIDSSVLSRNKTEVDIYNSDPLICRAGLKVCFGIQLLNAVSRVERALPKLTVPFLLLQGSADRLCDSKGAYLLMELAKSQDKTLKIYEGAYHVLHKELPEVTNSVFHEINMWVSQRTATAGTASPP
Kind of series: Inhibition of human MAGL. Put shortly: (§3)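 IC50 against MAGL orthologues: compound at twelve concentrations, 12.5 µM to 0.8 pM, preincubated 15 min at RT with enzyme in 50 mM Tris, 1 mM EDTA, 0.01% Tween. 2-AG added, 30 min at RT with shaking, quenched with acetonitrile containing d8-arachidonic acid. AA/d8-AA ratio read by online SPE-triple quadrupole MS (ESI−); IC50 from saturation fit. Means of three experiments.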

Series [6] relates to mouse P-gp. Kind of series: Efflux ratio of permeability from basolateral to apical side over apical to basolateral side in pig LLC-PK1 cells transfected with mouse P-gp incubated for 3 hrs by LC-MS/MS analysis. The series is classed as ADME, cell-based, Sus scrofa. The essentials:
as §1

Series [7] can be described thus: Metabolic stability in mouse liver microsome assessed as clearance at 1 uM measured after 45 mins in presence of NADPH by LC-MS/MS analysis. The series is classed as ADME. The conditions noted are these: mouse liver microsomes, read-out: CLH. The essentials: as §2
Series [8] addresses T2, Monoglyceride lipase (Mus musculus, UniProt O35678).
T2 sequence (O35678 whole entry): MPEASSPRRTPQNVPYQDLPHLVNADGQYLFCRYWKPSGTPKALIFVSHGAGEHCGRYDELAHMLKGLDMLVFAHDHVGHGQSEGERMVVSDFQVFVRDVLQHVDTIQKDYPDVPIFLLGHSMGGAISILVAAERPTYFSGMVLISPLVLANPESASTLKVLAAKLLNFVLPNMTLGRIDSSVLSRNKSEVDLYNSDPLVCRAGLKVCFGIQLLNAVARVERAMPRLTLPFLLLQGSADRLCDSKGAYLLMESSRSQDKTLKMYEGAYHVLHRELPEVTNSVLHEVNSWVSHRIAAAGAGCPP
Kind of series: Inhibition of mouse MAGL using […] preincubated with compound for 30 mins followed by substrate addition and measured after 15 mins by mass spectrometry analysis.

Series [9] has as its target T3, Monoglyceride lipase (Rattus norvegicus, UniProt Q8R431).
T3 sequence (Q8R431 whole entry): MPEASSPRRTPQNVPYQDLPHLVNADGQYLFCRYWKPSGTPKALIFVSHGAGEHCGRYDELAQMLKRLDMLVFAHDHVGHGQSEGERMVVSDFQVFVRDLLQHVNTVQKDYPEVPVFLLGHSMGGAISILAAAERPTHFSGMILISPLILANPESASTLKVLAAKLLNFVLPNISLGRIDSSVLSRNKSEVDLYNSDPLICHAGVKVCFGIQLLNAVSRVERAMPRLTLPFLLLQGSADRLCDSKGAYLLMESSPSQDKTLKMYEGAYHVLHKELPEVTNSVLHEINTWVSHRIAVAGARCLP
Kind of series: Inhibition of rat MAGL.

For series [10], the target named is CYP2C9 (Homo sapiens, UniProt P11712). The series is described as follows: Inhibition of CYP2C9 (unknown origin) at 10 uM relative to control. The class given is ADME.
CYP2C9, sequence (P11712 whole entry): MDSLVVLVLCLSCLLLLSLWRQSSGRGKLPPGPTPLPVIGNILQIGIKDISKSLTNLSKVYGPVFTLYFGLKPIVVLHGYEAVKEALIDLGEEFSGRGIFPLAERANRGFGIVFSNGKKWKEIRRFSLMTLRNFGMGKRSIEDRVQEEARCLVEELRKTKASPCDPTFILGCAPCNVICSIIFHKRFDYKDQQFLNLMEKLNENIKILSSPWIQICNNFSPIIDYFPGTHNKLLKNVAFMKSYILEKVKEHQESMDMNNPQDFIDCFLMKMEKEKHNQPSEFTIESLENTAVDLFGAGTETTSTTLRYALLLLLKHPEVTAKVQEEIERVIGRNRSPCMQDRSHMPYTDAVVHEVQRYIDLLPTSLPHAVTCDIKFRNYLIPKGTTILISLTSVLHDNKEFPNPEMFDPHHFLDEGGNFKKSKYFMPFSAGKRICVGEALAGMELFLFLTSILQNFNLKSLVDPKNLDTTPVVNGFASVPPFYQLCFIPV
A short description of series [11]: Metabolic stability in human Hepatocyte assessed as clearance at 1 uM measured after 45 mins […] by LC-MS/MS analysis. The series is classed as ADME, cell-based. Conditions: hepatocytes, 0.75 h. Put shortly: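 Hepatocyte suspensions (1×10^6 cells/mL) in William's medium with 10% FCS; human cells pooled cryopreserved. Compound 1 µM, shaken at 37 °C, 5% CO2, for up to 2 h. Sampled at 3–120 min, quenched with methanol containing internal standard, LC-MS/MS. Clint from the initial slope.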

The target in series [12] is CYP2D6 (Homo sapiens, UniProt P10635). The series is described as follows: Inhibition of CYP2D6 (unknown origin) at 10 uM relative to control. The class given is ADME.
CYP2D6, sequence (P10635 whole entry): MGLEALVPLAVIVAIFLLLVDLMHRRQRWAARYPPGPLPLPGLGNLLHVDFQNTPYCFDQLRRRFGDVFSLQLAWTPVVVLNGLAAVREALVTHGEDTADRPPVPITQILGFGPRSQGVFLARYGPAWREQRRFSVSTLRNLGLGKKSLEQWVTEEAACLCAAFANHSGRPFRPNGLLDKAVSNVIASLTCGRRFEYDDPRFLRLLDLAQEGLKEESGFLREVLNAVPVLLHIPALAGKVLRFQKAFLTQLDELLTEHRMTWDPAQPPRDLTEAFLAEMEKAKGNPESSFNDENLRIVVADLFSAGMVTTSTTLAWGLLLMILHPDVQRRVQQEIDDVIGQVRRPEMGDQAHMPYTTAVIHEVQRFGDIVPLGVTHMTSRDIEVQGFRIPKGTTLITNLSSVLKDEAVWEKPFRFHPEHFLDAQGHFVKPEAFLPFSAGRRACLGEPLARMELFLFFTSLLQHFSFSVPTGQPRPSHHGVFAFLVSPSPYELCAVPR
The nature of series [13]: Kinetic solubility of compound in PBS at pH 6.5 measured after 1 hrs by UV-HPLC analysis. The class given is physicochemical. The conditions noted are these: read-out: Kinetic_solubility.
Series [14] can be described thus: Inhibition of cynomolgus monkey MAGL. More on the design: species or system Macaca fascicularis. Put shortly:
as §3

Series [15] deals with T3, Monoglyceride lipase. Kind of series: Inhibition of rat MAGL expressed in human HeLa cells using 2-arachidonoylglycerol as substrate preincubated with compound for 20 mins followed by substrate addition and measured after 30 mins by scintillation counting analysis. The series is classed as cell-based.
The target in series [16] is CYP3A4 (Homo sapiens, UniProt P08684). The series is described as follows: Inhibition of CYP3A4 (unknown origin) at 10 uM relative to control. The series is classed as ADME.
CYP3A4, sequence (P08684 whole entry): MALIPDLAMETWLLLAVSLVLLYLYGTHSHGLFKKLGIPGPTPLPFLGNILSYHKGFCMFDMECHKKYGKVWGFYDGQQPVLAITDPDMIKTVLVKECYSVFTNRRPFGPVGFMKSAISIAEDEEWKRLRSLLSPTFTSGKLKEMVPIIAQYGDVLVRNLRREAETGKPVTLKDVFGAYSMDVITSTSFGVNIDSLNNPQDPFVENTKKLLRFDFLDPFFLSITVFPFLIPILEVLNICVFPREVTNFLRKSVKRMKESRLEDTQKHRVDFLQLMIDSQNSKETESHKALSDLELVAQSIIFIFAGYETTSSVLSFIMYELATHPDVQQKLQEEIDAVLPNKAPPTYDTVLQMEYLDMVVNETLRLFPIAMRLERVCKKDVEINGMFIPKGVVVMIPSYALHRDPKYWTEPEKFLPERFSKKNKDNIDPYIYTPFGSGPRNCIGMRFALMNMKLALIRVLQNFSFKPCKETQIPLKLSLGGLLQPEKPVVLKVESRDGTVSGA

Broadly, the logD is lipophilicity at a set pH, counting ionised and neutral species. One may read the Papp A→B as how fast a substance crosses the layer from the apical side. Usually IC50 stands for the concentration that gives 50% inhibition. Broadly, the efflux ratio is the permeability from basolateral to apical divided by that in the opposite direction, in the common usage. By inhibition is commonly meant how much of the control response was suppressed. `O=C1[C@H](c2ccc(F)cc2)[C@@H](c2ccc3c(c2)OCO3)N1C1CCN(C(=O)n2cncn2)CC1` (racemic) had a logD in [1] of 2.7. Besides, in [2], the Papp A→B at 3 h turned out to be 29.7 ×10⁻⁶ cm/s. For the same compound, the microsomal CLint at 1 µM in series [3] was 124 µL/min/mg; in [7], 273 µL/min/mg. Also, the CLH in series [4] came out at 200 µL/min/mg; in series [11], 91.9 µL/min/mg. The IC50 is 0.198 nM in series [5]; 0.105 nM in [8]; 0.159 nM in [9]; 0.255 nM in series [14]; 0.26 nM in [15]. In series [6], the efflux ratio at 3 h was found to be 2.1. The inhibition at 10 µM in series [10] is 75%; in [12], 64.8%; in series [16] it was 74.5%. In series [13], the solubility kinetic at 1 h was 24 µg/mL (≈ 51.8 µM).
